Results taken from publication PMC4862007 (Cell metabolism, 2015).

Biological target: T1, ABHD5 / PLIN1 (luciferase complementation) (Mus musculus, UniProt Q9DBL9)
T1 sequence (Q9DBL9 1-351): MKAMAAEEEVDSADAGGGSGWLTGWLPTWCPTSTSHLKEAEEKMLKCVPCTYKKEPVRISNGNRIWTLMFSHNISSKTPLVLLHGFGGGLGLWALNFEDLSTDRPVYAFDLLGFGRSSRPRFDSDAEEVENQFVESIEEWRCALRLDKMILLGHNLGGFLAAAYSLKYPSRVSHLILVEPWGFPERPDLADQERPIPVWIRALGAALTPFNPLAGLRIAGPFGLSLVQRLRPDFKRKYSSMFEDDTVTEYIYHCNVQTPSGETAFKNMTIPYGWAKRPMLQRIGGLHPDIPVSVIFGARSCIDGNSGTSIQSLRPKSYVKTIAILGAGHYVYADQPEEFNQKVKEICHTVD
T1 sequence (Q8CGN5 1-517 partner): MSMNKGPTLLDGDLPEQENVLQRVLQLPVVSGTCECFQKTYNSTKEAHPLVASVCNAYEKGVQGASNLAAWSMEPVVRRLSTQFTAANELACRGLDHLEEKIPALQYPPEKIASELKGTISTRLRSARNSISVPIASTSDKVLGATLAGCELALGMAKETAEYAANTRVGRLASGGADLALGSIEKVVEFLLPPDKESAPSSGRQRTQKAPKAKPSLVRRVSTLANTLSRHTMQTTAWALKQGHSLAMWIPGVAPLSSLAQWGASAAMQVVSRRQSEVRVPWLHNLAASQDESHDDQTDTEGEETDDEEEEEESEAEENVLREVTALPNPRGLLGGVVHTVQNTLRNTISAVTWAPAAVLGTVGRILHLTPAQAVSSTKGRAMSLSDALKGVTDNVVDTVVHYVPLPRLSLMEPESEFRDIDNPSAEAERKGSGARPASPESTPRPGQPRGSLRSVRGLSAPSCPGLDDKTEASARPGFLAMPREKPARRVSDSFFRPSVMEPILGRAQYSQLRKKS
Assay: luciferase complementation, disruption of ABHD5-PLIN1 binding
Format: biochemical
Details: mixed 293T lysates, 4 h, room temperature; n=8
Method in brief: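 Lysates are prepared separately from transfected 293T cells and equal amounts of each are combined. Test compound is added in DMSO, with a DMSO vehicle control. After 4 h at room temperature, complementation is read as luciferase activity.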

| IC50 [nM] | Structure (SMILES) |
| --- | --- |
| 510 ± 60 | Cc1ccc2c(CC(=O)N3CCN(S(=O)(=O)c4ccc5c(c4)OCCO5)CC3)coc2c1 [SR-4559] |
| 200 ± 30 | CCCCNC(=O)Nc1ccc2c(c1)N(C)C(=O)c1ccccc1S2 [SR-4995] |
